Values after ≈ are worked out from the molar mass of the structure shown.
What was measured:
[1] = tested on: Mycobacterium tuberculosis; experiment: Antimycobacterial activity against rifampicin/isoniazid-susceptible Mycobacterium tuberculosis H37Rv ATCC 27294 at 6.25 ug/ml after 5 days by microplate alamar blue assay; format: functional; conditions: H37Rv ATCC 27294, 120 h
In short: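 M. tuberculosis H37Rv (ATCC 27294, rifampicin- and isoniazid-susceptible) screened by Microplate Alamar Blue Assay at a single concentration of 6.25; read-out is % growth inhibition. Compounds showing fluorescence were instead tested in the BACTEC 460 radiometric system.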

[2] = tested on: Mycobacterium tuberculosis; experiment: Antimycobacterial activity against rifampicin/isoniazid-susceptible Mycobacterium tuberculosis H37Rv ATCC 27294 by BACTEC 460 radiometric method; format: functional, organism-based
In short: (§1)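 Radiometric BACTEC 460 growth test on H37Rv (ATCC 27294). Compounds reaching at least 90% inhibition at 6.25 were retested at the lower concentrations 3.125 and 1.0, with % inhibition recorded. […] Isoniazid served as the reference standard.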

[3] = tested on: Vero; experiment: Cytotoxicity against african green monkey Vero cells up to 50 ug/ml; format: cell-based; conditions: chlorocebus sabaeus
[4] = tested on: Mycobacterium tuberculosis; experiment: Antimycobacterial activity against rifampicin/isoniazid-susceptible Mycobacterium tuberculosis H37Rv ATCC 27294 at 1 ug/ml by BACTEC 460 radiometric method; format: functional; in short: as §1
[5] = tested on: Mycobacterium tuberculosis; experiment: Antimycobacterial activity against rifampicin/isoniazid-susceptible Mycobacterium tuberculosis H37Rv ATCC 27294 at 3.125 ug/ml by BACTEC 460 radiometric method; format: functional; in short: as §1

SMILES | inhibition at 6.25 µg/mL [1] | IC50 [2] | further results
NNC(=O)c1cc(C23CC4CC(CC(C4)C2)C3)c2ccccc2n1 | 99% |  | 
COC(=O)[C@H](CCCCNC(=O)OCc1ccccc1)NC(=O)c1cc(C23CC4CC(CC(C4)C2)C3)c2ccccc2n1 | 78% | 3.16 µM | 
CC(C)(C)OC(=O)N[C@@H](Cc1ccc(OCc2ccccc2)cc1)C(=O)NNC(=O)c1cc(C23CC4CC(CC(C4)C2)C3)c2ccccc2n1 | 42% | 12.9 µM | 
COC(=O)[C@H](Cc1ccccc1)NC(=O)c1cc(C23CC4CC(CC(C4)C2)C3)c2ccccc2n1 | 60% | 8.91 µM | 
N=C(N)NCCC[C@H](N)C(=O)NNC(=O)c1cc(C23CC4CC(CC(C4)C2)C3)c2ccccc2n1 | 92% | 1.15 µM | 
NC(=O)c1cc(C23CC4CC(CC(C4)C2)C3)c2ccccc2n1 | 98% |  | 
N=C(N)NCCC[C@H](NC(=O)c1cc(C23CC4CC(CC(C4)C2)C3)c2ccccc2n1)C(=O)NN |  | 0.0214 µM | Activity [3]: Non-toxic; inhibition at 1 µg/mL [4]: 99%
C[C@H](NC(=O)OC(C)(C)C)C(=O)NNC(=O)c1cc(C23CC4CC(CC(C4)C2)C3)c2ccccc2n1 | 88% | 1.74 µM | 
NNC(=O)[C@H](Cc1ccccc1)NC(=O)c1cc(C23CC4CC(CC(C4)C2)C3)c2ccccc2n1 | 50% | 13.5 µM | 
NNC(=O)[C@H](Cc1c[nH]c2ccccc12)NC(=O)c1cc(C23CC4CC(CC(C4)C2)C3)c2ccccc2n1 | 60% | 8.32 µM | 
COC(=O)CNC(=O)c1cc(C23CC4CC(CC(C4)C2)C3)c2ccccc2n1 | 52% | 15.5 µM | 
N[C@@H](Cc1c[nH]cn1)C(=O)NNC(=O)c1cc(C23CC4CC(CC(C4)C2)C3)c2ccccc2n1 | 88% | 1.86 µM | 
NCC(=O)NNC(=O)c1cc(C23CC4CC(CC(C4)C2)C3)c2ccccc2n1 | 35% | 30.2 µM | 
CC(C)(C)OC(=O)N[C@@H](Cc1ccccc1)C(=O)NNC(=O)c1cc(C23CC4CC(CC(C4)C2)C3)c2ccccc2n1 | 85% | 1.95 µM | 
COC(=O)[C@H](CCCNC(=O)OCc1ccccc1)NC(=O)c1cc(C23CC4CC(CC(C4)C2)C3)c2ccccc2n1 | 66% | 5.89 µM | 
COC(=O)[C@H](Cc1ccc(OCc2ccccc2)cc1)NC(=O)c1cc(C23CC4CC(CC(C4)C2)C3)c2ccccc2n1 | 58% | 7.94 µM | 
CC(C)(C)OC(=O)N[C@@H](Cc1c[nH]c2ccccc12)C(=O)NNC(=O)c1cc(C23CC4CC(CC(C4)C2)C3)c2ccccc2n1 |  | 0.0513 µM | Activity [3]: Non-toxic; inhibition at 3.125 µg/mL [5]: 99%
CC(C)(C)OC(=O)N[C@@H](Cc1c[nH]cn1)C(=O)NNC(=O)c1cc(C23CC4CC(CC(C4)C2)C3)c2ccccc2n1 |  | 0.0562 µM | Activity [3]: Non-toxic; inhibition at 3.125 µg/mL [5]: 99%
CSCC[C@H](NC(=O)OC(C)(C)C)C(=O)NNC(=O)c1cc(C23CC4CC(CC(C4)C2)C3)c2ccccc2n1 | 56% | 8.91 µM | 
CC(C)C[C@H](NC(=O)c1cc(C23CC4CC(CC(C4)C2)C3)c2ccccc2n1)C(=O)NN | 83% | 2.95 µM | 
CCC(C)[C@H](NC(=O)OC(C)(C)C)C(=O)NNC(=O)c1cc(C23CC4CC(CC(C4)C2)C3)c2ccccc2n1 (stereo partly specified) | 90% | 1.29 µM | 
CC(C)(C)OC(=O)NCCC[C@H](NC(=O)OC(C)(C)C)C(=O)NNC(=O)c1cc(C23CC4CC(CC(C4)C2)C3)c2ccccc2n1 | 75% | 3.09 µM | 
NC(=O)CC[C@H](N)C(=O)NNC(=O)c1cc(C23CC4CC(CC(C4)C2)C3)c2ccccc2n1 | 45% | 17 µM | 
CC[C@H](C)[C@H](NC(=O)c1cc(C23CC4CC(CC(C4)C2)C3)c2ccccc2n1)C(=O)NN | 70% | 6.17 µM | 
COC(=O)[C@H](CCCNC(=N)N)NC(=O)c1cc(C23CC4CC(CC(C4)C2)C3)c2ccccc2n1 |  | 0.135 µM | Activity [3]: Non-toxic; inhibition at 3.125 µg/mL [5]: 99%
NCCC[C@H](N)C(=O)NNC(=O)c1cc(C23CC4CC(CC(C4)C2)C3)c2ccccc2n1 | 26% | 40.7 µM | 
CC(C)C[C@H](NC(=O)OC(C)(C)C)C(=O)NNC(=O)c1cc(C23CC4CC(CC(C4)C2)C3)c2ccccc2n1 | 90% | 1.29 µM | 

SMILES | inhibition at 6.25 µg/mL [1] | IC50 [2] | further results
COC(=O)[C@H](Cc1c[nH]cn1)NC(=O)c1cc(C23CC4CC(CC(C4)C2)C3)c2ccccc2n1 |  | 0.0692 µM | Activity [3]: Non-toxic; inhibition at 3.125 µg/mL [5]: 99%
NCCCC[C@H](NC(=O)c1cc(C23CC4CC(CC(C4)C2)C3)c2ccccc2n1)C(=O)NN | 36% | 19.5 µM | 
N[C@@H](Cc1c[nH]c2ccccc12)C(=O)NNC(=O)c1cc(C23CC4CC(CC(C4)C2)C3)c2ccccc2n1 | 56% | 9.77 µM | 
NCCCC[C@H](N)C(=O)NNC(=O)c1cc(C23CC4CC(CC(C4)C2)C3)c2ccccc2n1 | 66% | 7.24 µM | 
CC(C)(C)OC(=O)N[C@@H](CCCNC(=N)N)C(=O)NNC(=O)c1cc(C23CC4CC(CC(C4)C2)C3)c2ccccc2n1 |  | 0.055 µM | Activity [3]: Non-toxic; inhibition at 3.125 µg/mL [5]: 99%
COC(=O)[C@H](CCC(N)=O)NC(=O)c1cc(C23CC4CC(CC(C4)C2)C3)c2ccccc2n1 | 55% | 11.5 µM | 
NNC(=O)[C@H](Cc1c[nH]cn1)NC(=O)c1cc(C23CC4CC(CC(C4)C2)C3)c2ccccc2n1 | 99% | 0.138 µM | 
NNC(=O)CNC(=O)c1cc(C23CC4CC(CC(C4)C2)C3)c2ccccc2n1 | 70% | 7.08 µM | 
CCC(C)[C@H](N)C(=O)NNC(=O)c1cc(C23CC4CC(CC(C4)C2)C3)c2ccccc2n1 (stereo partly specified) | 75% | 4.79 µM | 
NNC(=O)[C@H](CCC(N)=O)NC(=O)c1cc(C23CC4CC(CC(C4)C2)C3)c2ccccc2n1 | 50% | 14.1 µM | 
NCCC[C@H](NC(=O)c1cc(C23CC4CC(CC(C4)C2)C3)c2ccccc2n1)C(=O)NN | 48% | 12.3 µM | 
CC(C)(C)OC(=O)NCC(=O)NNC(=O)c1cc(C23CC4CC(CC(C4)C2)C3)c2ccccc2n1 | 60% | 8.71 µM | 
CC(C)C[C@H](N)C(=O)NNC(=O)c1cc(C23CC4CC(CC(C4)C2)C3)c2ccccc2n1 | 75% | 4.79 µM | 
N[C@@H](Cc1ccc(O)cc1)C(=O)NNC(=O)c1cc(C23CC4CC(CC(C4)C2)C3)c2ccccc2n1 | 48% | 13.8 µM | 
CC[C@H](C)[C@H](NC(=O)c1cc(C23CC4CC(CC(C4)C2)C3)c2ccccc2n1)C(=O)OC | 90% | 1.62 µM | 
N[C@@H](Cc1ccccc1)C(=O)NNC(=O)c1cc(C23CC4CC(CC(C4)C2)C3)c2ccccc2n1 | 81% | 3.16 µM | 
COC(=O)[C@H](Cc1c[nH]c2ccccc12)NC(=O)c1cc(C23CC4CC(CC(C4)C2)C3)c2ccccc2n1 | 75% | 4.17 µM | 
CC(C)(C)OC(=O)N[C@@H](CCC(N)=O)C(=O)NNC(=O)c1cc(C23CC4CC(CC(C4)C2)C3)c2ccccc2n1 | 51% | 11 µM | 
COC(=O)[C@H](CC(C)C)NC(=O)c1cc(C23CC4CC(CC(C4)C2)C3)c2ccccc2n1 | 83% | 2.95 µM | 
C[C@H](NC(=O)c1cc(C23CC4CC(CC(C4)C2)C3)c2ccccc2n1)C(=O)NN | 82% | 3.55 µM | 
C[C@H](N)C(=O)NNC(=O)c1cc(C23CC4CC(CC(C4)C2)C3)c2ccccc2n1 | 41% | 22.9 µM | 
COC(=O)[C@H](CCSC)NC(=O)c1cc(C23CC4CC(CC(C4)C2)C3)c2ccccc2n1 | 86% | 2.29 µM | 
CSCC[C@H](N)C(=O)NNC(=O)c1cc(C23CC4CC(CC(C4)C2)C3)c2ccccc2n1 | 59% | 9.55 µM | 
NNC(=O)[C@H](Cc1ccc(O)cc1)NC(=O)c1cc(C23CC4CC(CC(C4)C2)C3)c2ccccc2n1 | 44% | 16.6 µM | 
CSCC[C@H](NC(=O)c1cc(C23CC4CC(CC(C4)C2)C3)c2ccccc2n1)C(=O)NN | 68% | 6.61 µM | 
COC(=O)[C@H](C)NC(=O)c1cc(C23CC4CC(CC(C4)C2)C3)c2ccccc2n1 | 73% | 5.89 µM | 
NNC(=O)c1ccncc1 [ISONIAZID] |  |  | MIC99 [2]: 1 µg/mL (≈ 7.29 µM)

From ChEMBL document CHEMBL1158356, “Synthesis, anti-tuberculosis activity and 3D-QSAR study of amino acid conjugates of 4-(adamantan-1-yl) group containing quinolines” (Eur J Med Chem, 2009)
